Assay results reported in ChEMBL document CHEMBL4024748, “Development of Potent Type I Protein Arginine Methyltransferase (PRMT) Inhibitors of Leukemia Cell Proliferation” (J Med Chem, 2017).
Calls of active or inactive are those of the source. The calls are words filed in the database; no cut-off is given here.

Experiments:
[1] = target: T1, Protein arginine N-methyltransferase 1 (Rattus norvegicus, UniProt Q63009); assay: Inhibition of rat His-tagged PRMT1 (11 to 353 residues) expressed in Escherichia coli BL21(DE3) using biotinylated H4 peptide (1 to 21 residues) as substrate preincubated for 15 mins followed by substrate addition measured after 60 mins in presence of [3H]SAM by microbeta counting method
How it was run: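 Radiometric assay in modified Tris buffer. His6-rPRMT1(11–353) preincubated with compound 15 min at RT, then substrate and [3H]-SAM added. Reaction 60 min at RT, stopped with cold stop solution, transferred to Flashplate for 60 min, washed with water/0.1% Tween-20, counted on Microbeta. IC50 from curve fit.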

[2] = target: T1, Protein arginine N-methyltransferase 1; assay: Inhibition of rat His-tagged PRMT1 (11 to 353 residues) expressed in Escherichia coli BL21(DE3) incubated for 15 mins followed by substrate addition measured after 60 mins by AlphaLisa method
How it was run: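 AlphaLISA IC50 run. Compound dispensed to 1% DMSO final, enzyme in 1x assay buffer preincubated 15 min at room temperature. Substrate added and reacted 60 min at RT, then AlphaLISA bead mix added for 60 min at RT in subdued light. IC50 taken from the dose-response fit.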

[3] = target: Protein arginine N-methyltransferase 1 (Rattus norvegicus) (UniProt Q63009); assay: Binding affinity to rat His-tagged PRMT1 (11 to 353 residues) expressed in Escherichia coli BL21(DE3) at 200 uM by STD-NMR spectroscopic method
How it was run: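 Rat PRMT1 (11–353), N-His6, expressed in E. coli BL21(DE3) with 0.4 mM IPTG at 16°C. Purified by Ni affinity and Superdex200. NMR used 5 µM PRMT1 in phosphate buffer pH 7.4 (20 mM NaH2PO4, 20 mM Na2HPO4, 100 mM NaCl) in D2O. Ligand at 200 µM in 5% DMSO-d6. CPMG run with 5, 2 and 1 µM PRMT1, plus STD.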

[4] = target: Histone-lysine N-methyltransferase EHMT2 (Homo sapiens) (UniProt Q96KQ7); assay: Inhibition of G9a (unknown origin) at 50 uM incubated for 15 mins followed by substrate addition measured after 60 mins by AlphaLisa method
How it was run: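 AlphaLISA. Enzyme and substrate in 1x assay buffer, compound at 1% DMSO final. Enzyme preincubated with compound 15 min at room temperature, then substrate added. Reaction 60 min at room temperature, then bead mix added and incubated 60 min under subdued light before signal read.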

[5] = target: N-lysine methyltransferase SMYD2 (Homo sapiens) (UniProt Q9NRG4); assay: Inhibition of SMYD2 (unknown origin) at 50 uM incubated for 15 mins followed by substrate addition measured after 240 mins by AlphaLisa method
How it was run: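 SMYD2 AlphaLISA at 50 and 100 µM compound, 1% DMSO final. Enzyme preincubated 15 min at RT, then substrate added and reacted 240 min at RT. Bead mix added and incubated 60 min at RT in subdued light before reading.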

[6] = target: DNMT3A2/3L complex (Homo sapiens) (UniProt Q9Y6K1+Q9UJW3); assay: Inhibition of DNMT3A/3L (unknown origin) at 100 uM incubated for 15 mins followed by substrate addition measured after 60 mins by radioisotope assay; type: protein-complex assay
[7] = target: Histone-lysine N-methyltransferase SUV39H1 (Homo sapiens) (UniProt O43463); assay: Inhibition of SUV39H1 (unknown origin) at 100 uM incubated for 15 mins followed by substrate addition measured after 60 mins by AlphaLisa method
How it was run: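 SUV39H1 AlphaLISA at 50 and 100 µM compound, 1% DMSO final. Enzyme preincubated 15 min at room temperature, substrate reaction 60 min at RT. Bead mix then added for 60 min at RT in subdued light before signal collection.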

REH = assay: Cytotoxicity against human REH cells assessed as decrease in cell viability after 96 hrs by Cell-Titer Glo assay; type: functional, cell-based
How it was run: (§1)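 Cells kept at 37°C, 5% CO2, exposed to compound or DMSO control for 96 h. Viability read by CellTiter-Glo luminescence after 2 min shaking to lyse and 10 min at room temperature. Triplicate wells, normalised to control cells. For long-term growth, log-phase seeding densities; cells counted and replated to the starting density with fresh compound on days 4 and 8.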

[8] = Cytotoxicity against human RCTEC cells assessed as decrease in cell viability at 6.25 to 25 uM after 96 hrs by Cell-Titer Glo assay; type: cell-based
How it was run: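 Normal HUV-EC-C, MRC-5 and RCTEC cells at 37°C, 5% CO2, given compound or DMSO control for 96 h. Viability by CellTiter-Glo luminescence after 2 min shaking and 10 min at room temperature. Triplicate wells, normalised to control cells.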

MV4-11 [9] = assay: Antiproliferative activity against human MV4-11 cells assessed as decrease in cell viability measured at day 4 by Cell-Titer Glo assay; type: functional, cell-based; conditions: MV4-11, 96 h; how it was run: as §1
MV4-11 [10] = assay: Antiproliferative activity against human MV4-11 cells assessed as decrease in cell viability measured at day 12 by Cell-Titer Glo assay; type: functional, cell-based; conditions: MV4-11, 288 h; how it was run: as §1
[11] = target: Protein arginine N-methyltransferase 6 (Homo sapiens, UniProt Q96LA8); assay: Inhibition of PRMT6 in human MV411 cells assessed as reduction in H3R2me2a levels after 48 hrs by Western blot analysis; type: cell-based
How it was run: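 MV4-11 cells (37°C, 5% CO2) exposed to compound for 48 h across a range of doses. Histone H3R2 asymmetric dimethylation read by western blot. Membranes blocked in 5% milk/PBST, primary antibody overnight at 4°C, then 1:10000 HRP donkey anti-rabbit secondary for 1 h.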

MV4-11 [12] = assay: Downregulation of MEIS1 mRNA levels in human MV4-11 cells by qRT-PCR analysis; type: functional, cell-based
How it was run: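 MV4-11 cells treated with compound. mRNA measured by SYBR Green qRT-PCR with B2M as internal control. Fold change from ΔΔCt. Samples run in triplicate, mean ± SD.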

T1 sequence (Q63009 whole entry, the tested form may be a part): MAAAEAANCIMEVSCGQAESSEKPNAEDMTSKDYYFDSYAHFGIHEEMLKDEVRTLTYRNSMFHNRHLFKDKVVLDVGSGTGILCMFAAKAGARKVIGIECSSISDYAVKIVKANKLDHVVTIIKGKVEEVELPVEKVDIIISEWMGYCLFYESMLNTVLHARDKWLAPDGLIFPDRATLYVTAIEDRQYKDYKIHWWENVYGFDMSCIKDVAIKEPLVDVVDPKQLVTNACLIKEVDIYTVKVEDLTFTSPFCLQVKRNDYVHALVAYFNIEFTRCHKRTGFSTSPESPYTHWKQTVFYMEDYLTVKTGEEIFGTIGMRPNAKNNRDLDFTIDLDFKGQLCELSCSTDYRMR
Chain of Histone-lysine N-methyltransferase SUV39H1 (Homo sapiens) (O43463 whole entry): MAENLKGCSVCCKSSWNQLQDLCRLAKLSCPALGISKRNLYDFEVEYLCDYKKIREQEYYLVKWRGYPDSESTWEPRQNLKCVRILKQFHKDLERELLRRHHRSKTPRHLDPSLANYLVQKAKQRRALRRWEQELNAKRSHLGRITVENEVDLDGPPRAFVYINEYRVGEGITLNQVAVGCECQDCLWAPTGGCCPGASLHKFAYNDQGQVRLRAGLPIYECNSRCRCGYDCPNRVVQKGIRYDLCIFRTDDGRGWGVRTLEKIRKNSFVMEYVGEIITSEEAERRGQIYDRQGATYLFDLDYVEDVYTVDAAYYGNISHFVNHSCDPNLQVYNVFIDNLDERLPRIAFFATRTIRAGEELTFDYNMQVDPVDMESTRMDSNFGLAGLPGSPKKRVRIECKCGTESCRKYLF
Chain of Histone-lysine N-methyltransferase EHMT2 (Homo sapiens) (Q96KQ7 whole entry): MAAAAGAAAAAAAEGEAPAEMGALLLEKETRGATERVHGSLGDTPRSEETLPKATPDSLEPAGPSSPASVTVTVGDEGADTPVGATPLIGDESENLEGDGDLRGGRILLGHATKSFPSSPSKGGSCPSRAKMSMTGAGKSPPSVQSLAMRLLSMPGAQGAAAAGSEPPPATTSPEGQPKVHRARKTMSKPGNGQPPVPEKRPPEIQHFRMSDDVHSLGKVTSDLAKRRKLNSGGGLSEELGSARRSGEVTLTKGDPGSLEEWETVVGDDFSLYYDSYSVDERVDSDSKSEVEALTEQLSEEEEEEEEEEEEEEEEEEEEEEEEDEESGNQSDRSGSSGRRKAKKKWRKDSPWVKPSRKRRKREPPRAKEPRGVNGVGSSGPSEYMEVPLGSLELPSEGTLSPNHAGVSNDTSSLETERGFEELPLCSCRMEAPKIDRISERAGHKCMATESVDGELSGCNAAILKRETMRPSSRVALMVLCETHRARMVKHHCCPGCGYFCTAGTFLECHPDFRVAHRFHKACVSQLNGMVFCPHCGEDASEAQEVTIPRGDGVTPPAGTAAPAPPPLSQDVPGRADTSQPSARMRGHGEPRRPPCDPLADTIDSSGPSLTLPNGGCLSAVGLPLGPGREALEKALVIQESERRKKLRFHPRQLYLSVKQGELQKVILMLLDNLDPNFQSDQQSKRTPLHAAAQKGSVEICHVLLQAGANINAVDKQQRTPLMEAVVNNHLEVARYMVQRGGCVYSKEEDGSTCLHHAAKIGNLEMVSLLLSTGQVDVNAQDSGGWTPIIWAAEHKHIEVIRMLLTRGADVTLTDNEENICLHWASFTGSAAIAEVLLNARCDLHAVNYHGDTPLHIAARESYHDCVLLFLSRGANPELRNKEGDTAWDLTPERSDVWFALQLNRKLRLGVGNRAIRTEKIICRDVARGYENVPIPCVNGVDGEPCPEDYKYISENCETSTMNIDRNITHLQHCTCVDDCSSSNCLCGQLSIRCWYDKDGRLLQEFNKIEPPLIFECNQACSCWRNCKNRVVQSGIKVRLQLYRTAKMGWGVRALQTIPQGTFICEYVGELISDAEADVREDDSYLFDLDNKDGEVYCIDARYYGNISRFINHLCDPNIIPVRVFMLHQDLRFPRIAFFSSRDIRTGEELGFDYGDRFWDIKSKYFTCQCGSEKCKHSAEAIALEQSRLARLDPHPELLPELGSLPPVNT
Chain of Protein arginine N-methyltransferase 6 (Q96LA8 whole entry, looked up): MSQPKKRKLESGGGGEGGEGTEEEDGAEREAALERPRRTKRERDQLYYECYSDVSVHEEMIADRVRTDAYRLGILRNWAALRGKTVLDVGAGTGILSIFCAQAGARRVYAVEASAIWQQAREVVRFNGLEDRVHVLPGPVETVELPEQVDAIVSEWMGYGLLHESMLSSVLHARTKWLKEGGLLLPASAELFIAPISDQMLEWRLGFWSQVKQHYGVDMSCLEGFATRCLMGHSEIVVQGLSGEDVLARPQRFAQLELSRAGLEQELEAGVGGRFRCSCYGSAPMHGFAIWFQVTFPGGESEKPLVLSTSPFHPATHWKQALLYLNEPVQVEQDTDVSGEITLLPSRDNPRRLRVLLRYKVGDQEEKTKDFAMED
Chain of DNMT3A2/3L complex (Homo sapiens) (Q9UJW3 whole entry, looked up): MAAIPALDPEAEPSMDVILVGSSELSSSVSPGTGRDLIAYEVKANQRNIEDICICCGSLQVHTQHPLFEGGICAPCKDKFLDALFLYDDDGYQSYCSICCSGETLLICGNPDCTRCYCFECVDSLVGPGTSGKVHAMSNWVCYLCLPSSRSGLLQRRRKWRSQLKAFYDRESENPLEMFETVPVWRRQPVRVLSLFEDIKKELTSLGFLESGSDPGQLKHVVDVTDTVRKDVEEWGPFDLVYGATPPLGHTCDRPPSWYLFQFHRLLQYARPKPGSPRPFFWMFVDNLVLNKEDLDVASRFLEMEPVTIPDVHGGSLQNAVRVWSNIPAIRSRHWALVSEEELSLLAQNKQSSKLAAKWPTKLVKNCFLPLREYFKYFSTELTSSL
Chain of DNMT3A2/3L complex (Homo sapiens) (Q9Y6K1 whole entry, looked up): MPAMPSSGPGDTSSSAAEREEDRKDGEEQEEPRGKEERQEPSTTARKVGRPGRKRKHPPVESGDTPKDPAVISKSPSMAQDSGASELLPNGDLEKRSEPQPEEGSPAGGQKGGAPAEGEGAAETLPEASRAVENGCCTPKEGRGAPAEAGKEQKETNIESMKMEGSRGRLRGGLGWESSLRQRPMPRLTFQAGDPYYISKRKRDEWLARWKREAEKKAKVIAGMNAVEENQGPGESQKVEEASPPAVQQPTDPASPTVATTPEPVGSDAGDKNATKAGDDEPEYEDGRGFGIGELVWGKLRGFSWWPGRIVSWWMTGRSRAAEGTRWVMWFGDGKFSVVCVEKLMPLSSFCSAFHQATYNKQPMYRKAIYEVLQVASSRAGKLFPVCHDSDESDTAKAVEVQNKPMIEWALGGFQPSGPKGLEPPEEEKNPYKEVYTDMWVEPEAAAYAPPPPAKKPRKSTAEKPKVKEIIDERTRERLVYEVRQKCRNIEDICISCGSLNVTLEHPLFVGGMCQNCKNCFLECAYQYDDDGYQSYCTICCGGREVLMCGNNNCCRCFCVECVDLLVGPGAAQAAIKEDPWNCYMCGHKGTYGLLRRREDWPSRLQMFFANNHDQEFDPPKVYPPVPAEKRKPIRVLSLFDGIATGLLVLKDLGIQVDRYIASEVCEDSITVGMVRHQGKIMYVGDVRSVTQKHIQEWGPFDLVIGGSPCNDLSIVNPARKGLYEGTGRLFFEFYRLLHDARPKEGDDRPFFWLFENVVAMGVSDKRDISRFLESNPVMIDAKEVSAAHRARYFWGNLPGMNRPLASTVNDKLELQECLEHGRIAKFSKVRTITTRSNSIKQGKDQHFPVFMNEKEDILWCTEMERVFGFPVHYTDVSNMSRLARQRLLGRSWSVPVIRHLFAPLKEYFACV
Chain of Protein arginine N-methyltransferase 1 (Rattus norvegicus) (Q63009 whole entry, looked up, the tested form may be a part): as the sequence (Q63009 whole entry, the tested form may be a part) above
Chain of N-lysine methyltransferase SMYD2 (Homo sapiens) (Q9NRG4 whole entry): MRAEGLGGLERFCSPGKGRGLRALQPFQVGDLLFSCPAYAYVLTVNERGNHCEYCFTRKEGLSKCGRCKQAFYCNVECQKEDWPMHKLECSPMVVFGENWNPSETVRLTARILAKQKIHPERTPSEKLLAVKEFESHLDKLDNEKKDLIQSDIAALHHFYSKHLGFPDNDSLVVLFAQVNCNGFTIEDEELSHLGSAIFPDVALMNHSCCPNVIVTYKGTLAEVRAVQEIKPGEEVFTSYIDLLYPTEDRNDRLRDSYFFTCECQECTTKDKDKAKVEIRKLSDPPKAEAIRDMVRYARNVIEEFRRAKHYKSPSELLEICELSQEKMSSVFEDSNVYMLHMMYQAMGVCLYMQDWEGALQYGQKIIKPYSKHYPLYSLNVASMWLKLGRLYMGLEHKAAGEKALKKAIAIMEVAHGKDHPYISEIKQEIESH

- IC50 [1]: 0.0053 µM
- IC50 [2]: 0.0011 µM
- Activity [3]: Active
- inhibition [4]: Active
- inhibition [5]: Active
- inhibition [6]: Active
- inhibition [7]: Active
- IC50 (MV4-11 [9]): 4.55 µM
- IC50 (MV4-11 [10]): 0.81 µM
- inhibition [11]: Dose-dependent effect
Compound: CN(CCN)Cc1ccccc1Sc1ccccc1Cl
- Activity (REH): Dose-dependent effect
- Activity [8]: Non-Toxic
- Activity (MV4-11 [12]): Dose-dependent effect
